Screening results as filed in PubChem BioAssay.
HSV augment – HSV replication enhancement. maximum fold increase. 0.005% of 220,000 active. HSV replication augmentation in cells, fold increase; in the data active = maximum fold increase above about 1.5; tested in PC3 cells
Insulin prom inh – TRM-6 insulin promoter activity inhibition | TRM-6 cells (human fetal islet line), insulin promoter-eGFP reporter, imaging; reporter expression induced with tamoxifen | inhibition, % at 2 µM | 0.9% of 130,000 active;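 active = inhibition above the mean plus 3 SD, with well images judged a real hit on visual review, cut at about 60% in these data, passing the limit was not always enough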
MT stabilize HCS – microtubule stabilizers in HeLa cells; HeLa tubulin immunostaining HCS, 24 h; share of cells brighter than vehicle mean+2SD; % tubulin-high responders, % at 10 µM; 0.83% of 200,000 active;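 active = plate Z-score above 3 for both tubulin-high and condensed-nucleus cell shares, with cell loss under 80%, at 10 µM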;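 note: anti alpha tubulin signal scored within the nucleus-defined area of each cell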
b-catenin transl – modulators of beta-catenin nuclear translocation | HeLa beta-catenin nuclear translocation, immunofluorescence imaging | nuclear translocation activity, % at 5 µM | 0.3% of 190,000 active | AID 1665;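 active = nuclear translocation activity above 50% at 5 µM, with a well cell count of 50 or more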;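 note: per-cell ratio of nuclear to cytoplasmic median beta-catenin stain intensity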
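Test system: human HeLa cell line; Doses: 5 µM primary, 0.02–20 µM confirmation; Incubation: 24 h compound exposure, 37°C; Detection: beta-catenin immunofluorescence imaging with DAPI; Read-out: beta-catenin nuclear/cytoplasmic ratio, % activation.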
ROMK primary – modulators of human ROMK potassium channel | B-score at 10 µM | 2% of 130,000 active | Tet-inducible ROMK, thallium flux fluorescence; actives lie on both sides | P48048;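 active = signal ratio slope over the read window, or its plate-corrected B-score, at least 3 SD from the plate mean, either direction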;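 note: B-score of the F/F0 ratio slope over 7 to 12 s after thallium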
Target sequence (P48048 whole entry, looked up): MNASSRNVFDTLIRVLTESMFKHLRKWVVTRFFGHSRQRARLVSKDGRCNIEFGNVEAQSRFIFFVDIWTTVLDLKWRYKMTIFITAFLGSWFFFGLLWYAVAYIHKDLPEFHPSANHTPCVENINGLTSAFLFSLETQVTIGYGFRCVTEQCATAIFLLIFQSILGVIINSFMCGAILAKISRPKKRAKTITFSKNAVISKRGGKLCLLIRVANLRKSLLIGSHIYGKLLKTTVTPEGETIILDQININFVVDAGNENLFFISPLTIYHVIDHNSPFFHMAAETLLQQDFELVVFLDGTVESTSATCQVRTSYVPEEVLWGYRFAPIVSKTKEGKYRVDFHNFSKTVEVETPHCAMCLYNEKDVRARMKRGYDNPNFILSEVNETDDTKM
Numbers stand for hits. The list is not random: actives were taken first. Their share in the collection is about 2.4%.

How did CC(=O)Nc1ccc(NC(=O)Cc2ccc(S(=O)(=O)N3CCCCC3)s2)cc1 do in these assays?
HSV augment: inactive; Insulin prom inh: 80; MT stabilize HCS: inactive; b-catenin transl: inactive; ROMK primary: inactive

Results for N#CCN1CCC(c2cc(-c3ccco3)n[nH]2)CC1 ?
HSV augment: inactive; Insulin prom inh: inactive; MT stabilize HCS: inactive; b-catenin transl: inactive

What do the screens show for `COC(=O)Nc1nc(C)c(C(=O)c2ccccc2)s1`?
HSV augment: inactive; Insulin prom inh: inactive; MT stabilize HCS: inactive; b-catenin transl: 55.9; ROMK primary: inactive

Results for COc1ccc(/C=C2\Cc3ccccc3C2=O)cc1OC ?
HSV augment: inactive; b-catenin transl: inactive

How did Cc1ccc(O)c(CO)n1 do in these assays?
HSV augment: inactive; b-catenin transl: inactive

Results for c1ccc(CNc2ncnc3c2cnn3Cc2ccccc2)cc1 ?
HSV augment: inactive; Insulin prom inh: inactive; MT stabilize HCS: 44; b-catenin transl: inactive; ROMK primary: inactive

How did Cc1c(C#N)c(NC(=O)CCl)n(Cc2ccccc2)c1C do in these assays?
HSV augment: inactive; Insulin prom inh: inactive; MT stabilize HCS: 10.8; b-catenin transl: inactive; ROMK primary: inactive

How did CCOC(=O)C1(Cc2cccc(F)c2)CCN(Cc2cnn(CC)c2C)CC1 do in these assays?
HSV augment: inactive; Insulin prom inh: inactive; MT stabilize HCS: inactive; b-catenin transl: inactive

How did Cc1ccc(C2(c3noc(CN(C)Cc4cccnc4)n3)CCCC2)cc1 do in these assays?
HSV augment: inactive; MT stabilize HCS: inactive; b-catenin transl: inactive; ROMK primary: inactive

How did CCCC(=O)NCCc1cc2cc(C)c(C)cc2[nH]c1=O do in these assays?
HSV augment: inactive; Insulin prom inh: 85.7; MT stabilize HCS: inactive; b-catenin transl: inactive

What do the screens show for `CCCC(=O)NC(c1ccc(OC)cc1)c1ccc2cccnc2c1O` (stereo unspecified)?
HSV augment: inactive; Insulin prom inh: inactive; MT stabilize HCS: 8.7; b-catenin transl: inactive; ROMK primary: inactive

Results for CC(=O)Nc1ccc(S(=O)(=O)N2CCCN(S(=O)(=O)c3ccc(NC(C)=O)cc3)CC2)cc1 ?
HSV augment: inactive; Insulin prom inh: inactive; MT stabilize HCS: inactive

Results for Cc1ccc(S(=O)(=O)NCCC(=O)N2CCN(Cc3ccccc3)CC2)cc1 ?
HSV augment: inactive; Insulin prom inh: inactive; MT stabilize HCS: inactive; b-catenin transl: inactive

What do the screens show for `COc1ccc(C(=O)Nc2ccc3[nH]c(-c4cccc(OC)c4)cc(=O)c3c2)cc1`?
HSV augment: inactive; Insulin prom inh: inactive; MT stabilize HCS: 31.9; b-catenin transl: 55.7; ROMK primary: inactive

Results for COc1ccc(C(=O)/C=C2/c3ccccc3CC(C)(C)N2C)cc1 ?
Insulin prom inh: inactive; MT stabilize HCS: 27.5

Results for O=C(NC(=S)Nc1cccc(Cl)c1N1CCCCC1)c1cccs1 ?
HSV augment: inactive; Insulin prom inh: inactive; MT stabilize HCS: 26; b-catenin transl: inactive; ROMK primary: inactive

How did C=CCN(CC=C)C(=O)c1ccc(OC2CCN(Cc3ccccn3)CC2)cc1 do in these assays?
HSV augment: inactive; MT stabilize HCS: inactive; b-catenin transl: inactive; ROMK primary: inactive

Results for CC(C)Sc1nc2ccccc2[nH]1 ?
HSV augment: inactive; Insulin prom inh: 78; MT stabilize HCS: inactive; b-catenin transl: inactive; ROMK primary: inactive

What do the screens show for `COC(=O)C1=C(SC)N(c2ccccc2)C(c2ccccc2)CC1=O` (stereo unspecified)?
HSV augment: inactive; Insulin prom inh: inactive; MT stabilize HCS: inactive; b-catenin transl: inactive

How did CCOc1ccc(CCNS(=O)(=O)c2cccc3nsnc23)cc1OCC do in these assays?
HSV augment: inactive; Insulin prom inh: inactive; MT stabilize HCS: inactive; b-catenin transl: inactive

How did COc1ccc(C(NC(=O)C(C)C)c2c(O)ccc3ccccc23)cc1 (stereo unspecified) do in these assays?
HSV augment: inactive; Insulin prom inh: inactive; MT stabilize HCS: 13; b-catenin transl: inactive; ROMK primary: inactive

How did O=C(O)C1C2CCC(O2)C1C(=O)NCc1ccc(Cl)cc1 (stereo unspecified) do in these assays?
HSV augment: inactive; Insulin prom inh: 61.5; MT stabilize HCS: inactive; b-catenin transl: inactive; ROMK primary: inactive

What do the screens show for `CCn1cc(C(=O)NCc2ccc3c(c2)OCO3)c(=O)c2cc(F)c(N3CCN(C(=O)c4ccco4)CC3)cc21`?
HSV augment: inactive; Insulin prom inh: inactive; MT stabilize HCS: inactive; b-catenin transl: inactive; ROMK primary: inactive

What do the screens show for `CCN1CC=C2C(C#N)=C(N)C(C#N)(C#N)C(c3cc(Cl)ccc3Cl)C2C1` (stereo unspecified)?
MT stabilize HCS: inactive; b-catenin transl: inactive; ROMK primary: -4.8

What do the screens show for `O=C(CCC(=O)c1ccc(F)cc1)Nc1cc(Cl)cc(Cl)c1`?
HSV augment: inactive; MT stabilize HCS: inactive; b-catenin transl: inactive; ROMK primary: inactive

How did Cc1cc(C(=O)NCc2ccccc2)c(=O)[nH]c1C do in these assays?
HSV augment: inactive; Insulin prom inh: 73; MT stabilize HCS: inactive; b-catenin transl: inactive; ROMK primary: inactive
